A short description of data set [1]: Antioxidant activity assessed as inhibition of Fe2+-induced DMPO-OH adduct formation from H2O2 preincubated for 30 secs followed by DMPO/H2O2 addition measured after 150 secs by ESR analysis. It counts as physicochemical. The method, boiled down:
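Fenton/ESR spin trapping: 1 mM ammonium iron(II) sulfate was added to 5–500 µM compound, then Tris buffer pH 7.4 (final pH 7.2–7.4). After 30 s, 100 mM DMPO and 100 mM H2O2 were added (stock concentrations). The ESR spectrum was recorded 150 s after H2O2, at room temperature. DMPO-OH adduct expressed as % of control containing FeSO4, H2O2 and DMPO only.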

A short description of data set [2]: Antioxidant activity assessed as ABTS radical scavenging activity after 7 mins. It counts as physicochemical. The method, boiled down:
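ABTS radical cation made from 7 mM ABTS with 2.45 mM persulfate (final), kept in the dark at room temperature 12–16 h. It was then diluted in water pH 7.4 to A734 0.80 and mixed with compound or Trolox standard (final 0–60 µM). A734 was read at 7 min. Percent inhibition plotted against concentration; at least three runs, in triplicate.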

Data set [3] can be described thus: Metal chelating activity assessed as inhibition of Fe2+-ferrozine complex formation after 10 mins. The class given is physicochemical. The method, boiled down:
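Competitive ferrozine assay. FeSO4 (final 10 µM) and ferrozine (final 20 µM) are mixed with nucleotide in DDW at final 25–200 µM and agitated 10 min at room temperature. Absorbance of the Fe(II)-ferrozine complex is read at 562 nm with and without compound, and inhibition of complex formation is calculated. Three experiments, mean ± S.D.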

The next data set has as its target P2Y purinoceptor 1 (Homo sapiens, UniProt P47900). The experiment in a line: Agonist activity at GFP-tagged human P2Y1R transfected in human 1321N1 cells assessed as increase in intracellular Ca2+ level by fura 2/AM probe-based fluorescence assay. The class given is functional, cell-based.
Another data set concerns the target T1, P2Y purinoceptor 11 (Homo sapiens, UniProt Q96G91).
T1 sequence (Q96G91 whole entry): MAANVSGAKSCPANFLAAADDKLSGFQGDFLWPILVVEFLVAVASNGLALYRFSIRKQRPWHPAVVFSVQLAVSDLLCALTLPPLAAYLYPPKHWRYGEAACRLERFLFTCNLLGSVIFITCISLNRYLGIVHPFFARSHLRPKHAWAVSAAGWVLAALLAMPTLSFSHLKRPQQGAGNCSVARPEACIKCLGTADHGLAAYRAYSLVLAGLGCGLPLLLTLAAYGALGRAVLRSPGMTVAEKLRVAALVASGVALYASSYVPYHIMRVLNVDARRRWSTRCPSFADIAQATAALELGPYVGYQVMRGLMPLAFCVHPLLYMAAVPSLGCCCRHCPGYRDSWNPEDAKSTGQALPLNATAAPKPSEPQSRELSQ
As to the kind of experiment: Agonist activity at GFP-tagged human P2Y11R transfected in human 1321N1 cells assessed as increase in intracellular Ca2+ level by fura 2/AM probe-based fluorescence assay. It counts as functional, cell-based.

Data set [4] relates to PC-12. The experiment in a line: cells. To be noted: Rattus norvegicus, PC-12, 1 h.
A short description of data set [5]: Half life in human serum at 37 degC by HPLC analysis. The class given is ADME, cell-free. Summed up: (§1)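 Nucleotides were incubated in human blood serum or RPMI-1640 at 37 °C for 0.5–24 h. Hydrolysis was followed by the change in HPLC peak integration of each analogue over time, and half-life was derived from this.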
A short description of data set [6]: Half life of the compound in RPMI-1640 medium at 37 degC by HPLC analysis. It counts as ADME. The method, boiled down: as §1
Data set [7] relates to PC-12.

SMILES strings stand for the structures.

Sequence of P2Y purinoceptor 1 (P47900 whole entry): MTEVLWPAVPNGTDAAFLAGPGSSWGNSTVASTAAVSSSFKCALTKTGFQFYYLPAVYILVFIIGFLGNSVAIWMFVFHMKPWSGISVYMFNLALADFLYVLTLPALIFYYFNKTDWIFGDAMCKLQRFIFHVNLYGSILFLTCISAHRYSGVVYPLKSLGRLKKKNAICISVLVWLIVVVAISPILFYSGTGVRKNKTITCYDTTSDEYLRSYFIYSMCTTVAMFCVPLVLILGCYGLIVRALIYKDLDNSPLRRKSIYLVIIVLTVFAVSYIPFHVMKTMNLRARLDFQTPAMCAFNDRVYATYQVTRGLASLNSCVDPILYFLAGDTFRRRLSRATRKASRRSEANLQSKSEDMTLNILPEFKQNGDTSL

`Nc1ncnc2c1ncn2[C@@H]1O[C@H](COP(=O)(O)OP(=O)(O)S)[C@@H](O)[C@H]1O` (some centres undefined): the IC50 came to 19 µM in [1], 15 µM in data set [2], 85 µM in data set [3] and 20 µM in the data set on PC-12 [4]. Further, the figures for the EC50 at P2Y purinoceptor 1 and on P2Y purinoceptor 11 were 1.27 µM and 32.7 µM, respectively.

In the case of `CSc1nc(N)c2ncn([C@@H]3O[C@H](COP(=O)(O)OP(=O)(O)S)[C@@H](O)[C@H]3O)c2n1` (some centres undefined), the half-inhibitory concentration (IC50) in data set [1] is 21 µM; in data set [2], 15 µM; with PC-12 [4] it was 12 µM. Further, the EC50 at P2Y purinoceptor 1 was 0.037 µM; on P2Y purinoceptor 11 it was 0.9 µM.

In the case of `Nc1nc(Cl)nc2c1ncn2[C@@H]1O[C@H](COP(=O)(O)OP(=O)(O)S)[C@@H](O)[C@H]1O` (some centres undefined), the half-maximal inhibitory concentration (IC50) in data set [1] stood at 21 µM; in data set [2], 13 µM; in the data set on PC-12 [4] it was 5 µM. Besides, the concentration giving a half-maximal response (EC50) at P2Y purinoceptor 1 is 0.09 µM; at P2Y purinoceptor 11, 1 µM.

As for `Nc1ncnc2c1ncn2[C@@H]1O[C@H](COP(=O)(S)OP(=O)(O)O)[C@@H](O)[C@H]1O` (stereo in doubt; 6A), the half-maximal inhibitory concentration (IC50) amounted to 31 µM in data set [1], 20 µM in data set [2] and 38 µM in the data set on PC-12 [4]. The half-life in data set [5] and in data set [6] was 14.5 h throughout. Further, the EC50 on P2Y purinoceptor 1 was determined as 0.08 µM; at P2Y purinoceptor 11, 4.5 µM.

Regarding `Nc1ncnc2c1ncn2[C@@H]1O[C@H](COP(=O)(S)OP(=O)(O)O)[C@@H](O)[C@H]1O` (stereo in doubt; 6B), the IC50 was 36 µM in [1], 22 µM in data set [2] and 39 µM in the data set on PC-12 [7]. In addition, the figures for the EC50 on P2Y purinoceptor 1 and at P2Y purinoceptor 11 were 0.13 µM and 8.7 µM, respectively.

Take `Nc1nc(Cl)nc2c1ncn2[C@@H]1O[C@H](COP(=O)(S)OP(=O)(O)O)[C@@H](O)[C@H]1O` (stereo in doubt; 8A): the results for the IC50 (in [1]; in data set [2]; in the data set on PC-12 [4]) were 36 µM, 11 µM and 0.2 µM, respectively. For the same molecule, the concentration for a half-maximal effect (EC50) on P2Y purinoceptor 1 came to 0.03 µM; on P2Y purinoceptor 11, 1.4 µM.

Turning to `Nc1nc(Cl)nc2c1ncn2[C@@H]1O[C@H](COP(=O)(S)OP(=O)(O)O)[C@@H](O)[C@H]1O` (stereo in doubt; 8B), the IC50 in data set [1] turned out to be 39 µM; in data set [2] it was 12 µM; in the data set on PC-12 [7] it was 0.11 µM. Also, the EC50 at P2Y purinoceptor 1 stood at 1.5 µM; on P2Y purinoceptor 11 it was 0.5 µM.

As for `Nc1nc(Cl)nc2c1ncn2[C@@H]1O[C@H](COP(=O)(S)OP(=O)(O)OP(=O)(O)O)[C@@H](O)[C@H]1O` (stereo in doubt; 9A), the values for the half-inhibitory concentration (IC50) (in data set [1]; in data set [2]; with PC-12 [4]) were 37 µM, 25 µM and 106 µM, respectively. For the same molecule, the concentration for a half-maximal effect (EC50) at P2Y purinoceptor 1 stood at 0.73 µM; at P2Y purinoceptor 11, 9.1 µM.

As for `Nc1nc(Cl)nc2c1ncn2[C@@H]1O[C@H](COP(=O)(S)OP(=O)(O)OP(=O)(O)O)[C@@H](O)[C@H]1O` (stereo in doubt; 9B), the 50% inhibitory concentration (IC50) worked out at 27 µM in [1], 24 µM in [2] and 100 µM in the data set with PC-12 [7]. Besides, the 50% effective concentration (EC50) at P2Y purinoceptor 1 turned out to be 0.88 µM; at P2Y purinoceptor 11, 1.1 µM.

On to `Nc1ncnc2c1ncn2[C@@H]1O[C@H](COP(=O)(O)OP(=O)(O)OP(=O)(O)O)[C@@H](O)[C@H]1O` [ADENOSINE TRIPHOSPHATE], for which the half-maximal inhibitory concentration (IC50) in [2] was found to be 60 µM.

As to `O=C(O)CC(O)(CC(=O)O)C(=O)O` [CITRIC ACID], the 50% inhibitory concentration (IC50) in data set [3] is 300 µM.

`O=C(O)CN(CCN(CC(=O)O)CC(=O)O)CC(=O)O` [EDETIC ACID]: the half-inhibitory concentration (IC50) in data set [1] is 54 µM.

In the case of `O=C(O)CN(CCN(CC(=O)O)CC(=O)O)CCN(CC(=O)O)CC(=O)O` [PENTETIC ACID], in [3], the IC50 was 90 µM.

As for `Cc1c(C)c2c(c(C)c1O)CCC(C)(C(=O)O)O2` (centres undefined) [TROLOX], the values for the IC50 in data set [2] and in data set [3] were 18 µM and 150 µM, respectively.

As a reminder, the IC50 is the concentration that inhibits the measured activity by half. In general, EC50 refers to the concentration needed to bring the measured effect to its halfway point. Usually half-life stands for how long it takes for the measured level to halve. A low value points to fast loss.

The values are drawn from ChEMBL document CHEMBL3632592, “Identification of Highly Promising Antioxidants/Neuroprotectants Based on Nucleoside 5'-Phosphorothioate Scaffold. Synthesis, Activity, and Mechanisms of Action” (J Med Chem, 2015).
